Only some compounds are listed: those with a hit (about 3.1% of all), similar ones and a draw of the others.
KCNK9 inh: KCNK9 potassium channel inhibitors, primary screen, HEK293 cells, thallium flux. Potassium channel subfamily K member 9 (Homo sapiens), Q9NPC2. FluxOR thallium flux fluorescence; stronger effect = lower value. B-score at 10 µM. actives 1.2% (n = 310,000);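 active = ratio B-score over 3 SD below the library mean, with starting fluorescence within 5 SD of its mean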;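 note: negative B-score means less thallium flux so channel inhibition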
Target sequence (Q9NPC2 whole entry, looked up): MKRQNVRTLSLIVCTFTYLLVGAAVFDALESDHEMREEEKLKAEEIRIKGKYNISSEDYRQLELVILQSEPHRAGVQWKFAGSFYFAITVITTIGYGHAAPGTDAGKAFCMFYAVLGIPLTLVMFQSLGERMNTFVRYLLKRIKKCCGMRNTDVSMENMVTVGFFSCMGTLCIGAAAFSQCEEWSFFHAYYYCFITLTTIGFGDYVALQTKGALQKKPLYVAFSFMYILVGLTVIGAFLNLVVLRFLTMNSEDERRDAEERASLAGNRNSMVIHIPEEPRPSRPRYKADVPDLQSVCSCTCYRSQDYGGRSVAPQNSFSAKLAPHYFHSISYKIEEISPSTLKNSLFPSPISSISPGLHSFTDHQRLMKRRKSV
KCNK3 block: human KCNK3 channel inhibitors, primary screen, CHO cells, FluxOR thallium flux, B-score; Potassium channel subfamily K member 3 (Homo sapiens), O14649; FluxOR fluorescence; stronger effect = lower value; B-score at 10 µM; actives 0.84% (n = 340,000);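 active = B-score under library mean minus 4 SD, starting fluorescence ratio at most library mean plus 5 SD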;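 note: more negative B-score means stronger inhibition of thallium flux through KCNK3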
KCNQ1 inh: inhibitors of human KCNQ1 channel, primary screen, cell-based, thallium flux, high-throughput. B-score at 10 µM. actives 1.3% (n = 310,000). Potassium voltage-gated channel subfamily KQT member 1 (Homo sapiens), P51787. CHO-K1 KCNQ1, FluxOR thallium flux fluorescence; stronger effect = higher value. AID 2642, 2010;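 active = compounds whose thallium flux B-score, printed positive for inhibition, exceeds three library SD while starting fluorescence stays within three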;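 note: channel opened by potassium depolarization with thallium stimulus after 20 min compound exposure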
hERG protect: hERG rescue from dofetilide block, primary screen, cell-based, CHO-hERG, FluxOR thallium flux, dofetilide IC70. dofetilide IC70 present. activation (rescue from dofetilide block), less the hit threshold, % at 10 µM. actives 0.51% (n = 310,000). AID 1511, 2009;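 active = activation above the mean of controls blocked by dofetilide plus 5 SD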;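 note: thallium influx through hERG after potassium depolarization seen as dye fluorescence rise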
KCNQ1 pot: potentiators or activators of KCNQ1 channel, primary screen, cell-based, thallium flux, high-throughput | Potassium voltage-gated channel subfamily KQT member 1 (Homo sapiens), P51787 | CHO-K1 KCNQ1, thallium flux FluxOR fluorescence; stronger effect = higher value | B-score at 10 µM | actives 0.35% (n = 310,000);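 active = fluorescence ratio B-score, a plate-corrected score, at least three library SD, with initial intensity B-score within 5 SD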
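Assay system: stable KCNQ1 CHO-K1 line; medium: assay buffer, equal DMSO in all wells; timing: 90 min dye loading and 20 min compound exposure, both at room temperature; technique: kinetic FluxOR thallium fluorescence, 10-s 1-Hz baseline, 110-s post-stimulus read; read-out basis: B score of baseline-normalized fluorescence ratio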
KCNK9 block conf: KCNK9 potassium channel inhibitors, confirmation, HEK293 cells, thallium flux, duplicate; actives 43% (n = 4,900); FluxOR thallium flux fluorescence; inhibition, % at 10 µM; shares compounds with KCNK9 inh;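 active = thallium signal inhibited by more than 5 SD of the compound-free buffer control wells, on both duplicate plates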;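 note: 0% = assay buffer control wells without compound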
Kir2-1 spec: mouse Kir2.1 channel inhibition, confirmation, selectivity assay for KCNK9 modulator project, cell-based, HEK293, thallium flux; shares compounds with KCNK9 inh; Kir2.1 cells, FluxOR thallium flux fluorescence; inhibition, % at 10 µM; actives 4% (n = 4,900);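 active = thallium signal drop more than 5 SD beyond the mean of the no-compound control wells, seen in both duplicate plates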;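 note: signal is fluorescence rise after thallium addition divided by baseline fluorescence; plate controls were assay buffer only for no effect and full block by chlorpromazine control for full effect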
KCNK9 uninduced: thallium flux in non-induced HEK293 cells, confirmation, counter-screen for KCNK9 inhibitor project, cell-based, second counter screen, non-induced KCNK9-HEK293; actives 40% (n = 4,900); AID 492997, 2010; FluxOR thallium flux; inhibition, % at 10 µM; shares compounds with KCNK9 inh;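 active = thallium signal drop beyond 5 SD of the untreated control mean, on both duplicate plates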;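 note: plate controls were buffer only IC0 wells for no effect and SID17386958 at its maximal inhibitory level for full effect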
Active calls of the source: *.

For CCOc1ccccc1NC(=O)c1cccc(NC(=O)c2ccco2)c1 the results were KCNK9 inh -9.38*, KCNK3 block -9.89*, KCNQ1 inh inactive, hERG protect -3.1, KCNQ1 pot inactive, KCNK9 block conf 45.0%*, Kir2-1 spec inactive and KCNK9 uninduced inactive.
For O=C(NCc1ccco1)c1ccc2c(c1)N(Cc1ccccc1)C(=O)CS2 the results were KCNK9 inh inactive, KCNK3 block inactive, KCNQ1 inh inactive, hERG protect -14.1, KCNQ1 pot inactive, KCNK9 block conf inactive, Kir2-1 spec inactive and KCNK9 uninduced inactive.
Screening Cc1cc(OCC(=O)Nc2ccccc2N2CCCCC2)ccc1C(C)C returned KCNK9 inh inactive, KCNK3 block inactive, KCNQ1 inh inactive, hERG protect -10.4 and KCNQ1 pot inactive.
O=C(CSc1nncs1)NC(=O)NCc1ccco1 was read as KCNK9 inh inactive, KCNK3 block inactive, KCNQ1 inh inactive, hERG protect -7.5 and KCNQ1 pot inactive.
Screening COc1ccc(-c2cc(C(F)(F)F)nc(N)n2)cc1 returned KCNK9 inh inactive, KCNK3 block inactive, KCNQ1 inh inactive, hERG protect -9.6 and KCNQ1 pot inactive.
O=C(N/N=C/c1cc2c3c(c1O)CCCN3CCC2)c1ccccc1O was read as KCNK9 inh -9.95*, KCNK3 block -10.2*, KCNQ1 inh 12*, hERG protect -11.8, KCNQ1 pot inactive, KCNK9 block conf 49.0%*, Kir2-1 spec inactive and KCNK9 uninduced 55.0%*.
Screening O=C(CCSCc1ccccc1Cl)NCc1cccs1 returned KCNK9 inh inactive, KCNK3 block inactive, KCNQ1 inh inactive, hERG protect 5.0*, KCNQ1 pot inactive, KCNK9 block conf inactive, Kir2-1 spec inactive and KCNK9 uninduced inactive.
`O=C(OCC(=O)N1CCc2ccccc21)c1c2c(nc3ccccc13)CCCCC2` gave KCNK9 inh -12.8*, KCNK3 block inactive, KCNQ1 inh inactive, hERG protect -2.8, KCNQ1 pot inactive, KCNK9 block conf 52.0%*, Kir2-1 spec inactive and KCNK9 uninduced 34.5%*.
`CCC(C)(C)c1ccc(OCCCC[n+]2cccc(C)c2C)c(C(C)(C)CC)c1` gave KCNK9 inh -11.6*, KCNK3 block inactive, KCNQ1 inh inactive, hERG protect -29.1, KCNQ1 pot inactive, KCNK9 block conf 56.5%*, Kir2-1 spec 46.0%* and KCNK9 uninduced inactive.
For Clc1ccc(-c2csc(N3CCN(c4ccccc4)CC3)n2)cc1 the results were KCNK9 inh inactive, KCNK3 block inactive, KCNQ1 inh inactive, hERG protect -8.1 and KCNQ1 pot inactive.
`CCOC(=O)C1(CCCc2ccccc2)CCN(Cc2nccn2CC)CC1` gave KCNK9 inh inactive, KCNK3 block inactive, KCNQ1 inh inactive, hERG protect -16.5, KCNQ1 pot inactive, KCNK9 block conf inactive, Kir2-1 spec inactive and KCNK9 uninduced inactive.
For COc1ccc2[nH]c3c(NCc4ccco4)ncnc3c2c1 the results were KCNK9 inh inactive, KCNQ1 inh inactive, hERG protect -12.7 and KCNQ1 pot inactive.
Screening CN(C(=O)c1cccc(C(F)(F)F)c1)C1CCCc2ccccc21 (configuration not stated) returned KCNK9 inh inactive, KCNK3 block inactive, KCNQ1 inh inactive, hERG protect -6.9 and KCNQ1 pot inactive.
For CC(C)CC1Nc2ncnc(N3CCCCC3)c2N(Cc2ccc(Br)cc2)C1=O (configuration not stated) the results were KCNK9 inh -13.8*, KCNK3 block inactive, KCNQ1 inh inactive, hERG protect -13.0, KCNQ1 pot inactive, KCNK9 block conf 76.0%*, Kir2-1 spec inactive and KCNK9 uninduced 49.5%*.
`Cn1cc(S(=O)(=O)N2CCOCC2)cc1C(=O)NCc1ccccc1Cl` gave KCNK9 inh inactive, KCNK3 block inactive, KCNQ1 inh inactive, hERG protect -4.8 and KCNQ1 pot inactive.
Cc1cc(C)c(-n2nnnc2SC(C)C)c(C)c1 was read as KCNK9 inh -10.8*, KCNK3 block inactive, KCNQ1 inh inactive, hERG protect -5.0, KCNQ1 pot inactive, KCNK9 block conf 54.0%*, Kir2-1 spec inactive and KCNK9 uninduced 41.5%*.
O=C(Cc1coc2ccc3ccccc3c12)NC1CCCc2ccccc21 (configuration not stated) was read as KCNK9 inh -11*, KCNK3 block inactive, KCNQ1 inh inactive, hERG protect -8.7, KCNQ1 pot inactive, KCNK9 block conf 66.0%*, Kir2-1 spec inactive and KCNK9 uninduced 36.5%*.
O=C(O)c1ccc(CSc2nc(-c3ccc(Cl)cc3)cc(C(F)(F)F)n2)cc1 was read as KCNK9 inh inactive, KCNK3 block inactive, KCNQ1 inh inactive, hERG protect -1.4 and KCNQ1 pot inactive.
Screening COCCn1cnc2c(c1=O)c1nc3ccccc3nc1n2/N=C/c1cccc(OC)c1 returned KCNK9 inh -9.74*, KCNK3 block inactive, KCNQ1 inh inactive, hERG protect -2.6, KCNQ1 pot inactive, KCNK9 block conf inactive, Kir2-1 spec inactive and KCNK9 uninduced inactive.
Screening COc1ccc(/C=N\NC(=O)c2cc(O)c(O)c(O)c2)cc1CN1CCN(c2ccc(F)cc2)CC1 returned KCNK9 inh inactive, KCNK3 block inactive, KCNQ1 inh inactive, hERG protect -10.6, KCNQ1 pot inactive, KCNK9 block conf inactive, Kir2-1 spec inactive and KCNK9 uninduced inactive.
COc1ccc(CCNC(=O)Nc2cccs2)c(OC)c1 was read as KCNK9 inh inactive, KCNK3 block inactive, KCNQ1 inh inactive, hERG protect 0.2 and KCNQ1 pot inactive.
O=C(NC(CSC(=O)c1ccccc1)C(=O)O)OCc1ccccc1 (configuration not stated) was read as KCNK3 block inactive.
